Data set [1] in a line: Selectivity ratio of IC50 for human MCF-10A cells to IC50 for human A549 cells. The class given is toxicity. As to conditions: MCF-10A cells versus A549 cells, read-out: Ratio IC50.
Data set [2] can be described thus: Selectivity ratio of IC50 for human MCF-10A cells to IC50 for human SNU-638 cells. Put shortly: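 Cytotoxicity by SRB assay: cells seeded in 96-well plates and treated with compounds; fixed, stained with 0.4% SRB in 1% acetic acid, dye dissolved in 10 mM Tris (pH 10.0), absorbance read at 515 nm. IC50 by non-linear regression, means of at least three experiments; ratio of MCF10A IC50 to cancer-line IC50.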

The test system of data set [3] is MDA-MB-231. Put plainly: Cytotoxicity against human MDA-MB-231 cells assessed as reduction in cell viability by SRB assay. The class given is functional, cell-based. Put shortly:
(§1)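 Cells seeded in 96-well plates and exposed to compounds for the stated times. Zero-day controls were incubated 30 min. Cells were fixed and stained with 0.4% SRB in 1% acetic acid, and bound dye was dissolved in 10 mM Tris (pH 10.0). A515 was read, and IC50 was calculated by non-linear regression.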

Data set [4] in a line: Toxicity in human MDA-MB-231 cells xenografted BALB/c nu mouse at 5 to 15 mg/kg, ip administered thrice per week for 38 days. The class given is organism-based. As to conditions: in vivo, 912 h, dose 5-15 mg/kg, time 38 day. An outline of the steps:
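Female BALB/c-nu mice, 5–6 weeks old, received 1 × 10⁷ luciferase-expressing MDA-MB-231 cells in 50:50 DMEM/Matrigel into the fourth fat pad. At day 10, mice were randomized into groups of six. Dosing was i.p. three times weekly for 38 days, in vehicle EtOH/Cremophor/saline 5:5:90. Body weight was recorded weekly, and toxicity was judged by lethality and weight loss.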
(In xenograft studies the graft and the host belong to different species.)

Data set [5] deals with MDA-MB-231. As to the kind of experiment: Antiinvasive activity in human MDA-MB-231 cells assessed as reduction in cell invasion through matrigel-coated chamber after 24 hrs by diff-quik staining based microscopic analysis. The class given is functional. The note with it: dose 50-400 nM. An outline of the steps: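 MDA-MB-231 cells pretreated with compound (50–400 nM) for 24 h, harvested into serum-free medium and plated at 0.5–1 × 10⁶ cells/chamber on transwell inserts (8 μm pores) coated with type I collagen and 1:20 Matrigel/PBS; 30% FBS medium as chemoattractant below. After 24 h, invaded cells fixed, Diff-Quik stained, counted in 5 random fields at 200×; three separate experiments.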

Data set [6] addresses Histone-lysine N-methyltransferase, H3 lysine-79 specific (Homo sapiens) (UniProt Q8TEK3). Put plainly: Inhibition of DOT1L in human MDA-MB-231 cells assessed as effect on histone H3 methylation at 50 to 200 nM by Western blot analysis. The class given is cell-based. As to conditions: dose 50-200 nM. Put shortly:
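MDA-MB-231 cell lysates in 2× SDS buffer, protein by BCA; 5–20 μg on 8–15% SDS-PAGE, transferred to PVDF, BSA-blocked and probed with antibodies to H3K4me2, H3K27me2, H3K36me2, H3K79me2 and total histone H3; ECL detection. Mean ± SD (n = 3), three separate experiments.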
(In general: A western blot detects proteins with antibodies after separation by electrophoresis.)

In data set [7] the test system is MDA-MB-231. Put plainly: Antitumor activity against human MDA-MB-231 cells xenografted in BALB/c nu mouse assessed as reduction in tumor weight at 5 to 15 mg/kg, ip administered thrice per week for 38 days measured 1 week post last dose. The class given is functional, organism-based. As to conditions: dose 5-15 mg/kg, time 45.0 day. An outline of the steps:
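Female BALB/c-nu mice (5–6 wk) given 1 × 10⁷ luciferase-expressing MDA-MB-231 cells in 50:50 DMEM/Matrigel into the fourth fat pad; randomized after 10 days (six per group). Dosed ip in EtOH/Cremophor/saline (5:5:90) three times weekly for 38 days. Tumor L, W, H measured by caliper, volume = LWH/2; body weight weekly; tumors excised and weighed at termination.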

Data set [8] concerns MDA-MB-231. As to the kind of experiment: Antimetastatic activity against human MDA-MB-231 cells xenografted in BALB/c nu mouse assessed as down regulation of H3K79me2 expression in tumor tissue at 5 to 15 mg/kg, ip administered thrice per week for 38 days measured 1 week post last dose by H and E staining based immunohistochemical analysis. The note with it: dose 5-15 mg/kg, time 45.0 day. The class given is functional, organism-based. An outline of the steps:
(§2)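 Tumors and lungs from orthotopic MDA-MB-231/Luc nude mice (ip dosing three times weekly, 38 days) fixed in 4% PFA, paraffin-embedded, sectioned, antigen-retrieved. Lungs H&E-stained for metastatic cells; tumor sections immunostained for Ki67, H3K79me2, E-cadherin, vimentin with HRP detection, hematoxylin counterstain, imaged at 200×.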

The subject of data set [9] is MDA-MB-231. As to the kind of experiment: Up regulation of CDH1 mRNA expression in human MDA-MB-231 cells at 50 to 200 nM measured after 24 hrs by RT-PCR analysis. The class given is functional, cell-based. As to conditions: dose 50-200 nM.
Data set [10] concerns SNU-638. Put plainly: Cytotoxicity against human SNU-638 cells assessed as reduction in cell viability by SRB assay. The class given is functional, cell-based. Put shortly:
as §1

The test system of data set [11] is MDA-MB-231. As to the kind of experiment: Down regulation of VIM mRNA expression in human MDA-MB-231 cells at 50 to 200 nM measured after 24 hrs by RT-PCR analysis. The class given is functional, cell-based. As to conditions: dose 50-200 nM.
Data set [12] deals with MDA-MB-231. Put plainly: Up regulation of CDH1 expression in human MDA-MB-231 cells at 50 to 200 nM measured after 48 hrs by Western blot analysis. As to conditions: dose 50-200 nM. The class given is functional, cell-based. Put shortly:
(§3)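 MDA-MB-231 cells exposed to compound for 48 h; lysates in 2× SDS sample buffer with orthovanadate and NaF, protein by BCA. 5–20 μg resolved on 8–15% SDS-PAGE, PVDF, BSA block, probed for E-cadherin, N-cadherin, ZEB1, vimentin; ECL detection, β-actin internal control, band densitometry. Mean ± SD (n = 3), three experiments.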

Data set [13] has as its system MDA-MB-231. As to the kind of experiment: Antimetastatic activity against human MDA-MB-231 cells xenografted in BALB/c nu mouse assessed as reduction in metastatic cells in lung tissue at 5 to 15 mg/kg, ip administered thrice per week for 38 days measured 1 week post last dose by H and E staining based immunohistochemical analysis. The class given is functional, organism-based. The note with it: dose 5-15 mg/kg, time 45.0 day. Put shortly:
as §2

Data set [14] deals with MDA-MB-231. Put plainly: Down regulation of CDH2 expression in human MDA-MB-231 cells at 50 to 200 nM measured after 48 hrs by Western blot analysis. The class given is functional, cell-based. As to conditions: dose 50-200 nM. Put shortly: as §3
Data set [15] relates to MDA-MB-231. Put plainly: Antimigratory activity in human MDA-MB-231 cells assessed as suppression of wound closure after 24 hrs by microscopic analysis. The note with it: dose 50-400 nM. The class given is functional, cell-based. An outline of the steps: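 MDA-MB-231 monolayers at 80–90% confluence scratched with a pipette tip, washed with PBS, then kept 24 h in medium with 1% FBS plus compound at various concentrations. Wounds photographed at 0 and 24 h; area measured by image analysis and expressed as wound healing (%) relative to the 0 h area. Mean ± SD (n = 3), three separate experiments.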

The target of data set [16] is Histone-lysine N-methyltransferase, H3 lysine-79 specific (Homo sapiens) (UniProt Q8TEK3). As to the kind of experiment: Inhibition of DOT1L in human MDA-MB-231 cells assessed as down regulation of H3K79me2 expression at 200 nM by Western blot analysis. The class given is cell-based. An outline of the steps:
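MDA-MB-231 lysates were made in 2× SDS sample buffer with vanadate and fluoride. 5-20 μg protein was run on 8–15% SDS-PAGE and blotted to PVDF. Membranes were blocked in 5% BSA, probed for H3K79me2 with total histone H3, and detected by ECL. Mean ± SD (n = 3), representative of three separate experiments.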

In data set [17] the test system is MDA-MB-231. Put plainly: Antitumor activity against human MDA-MB-231 cells xenografted in BALB/c nu mouse assessed as down regulation of Ki67 expression in tumor tissue at 5 to 15 mg/kg, ip administered thrice per week for 38 days measured 1 week post last dose by H and E staining based immunohistochemical analysis. The class given is functional, organism-based. As to conditions: dose 5-15 mg/kg, time 45.0 day. An outline of the steps: as §2

The test system of data set [18] is HCT-116. Put plainly: Cytotoxicity against human HCT-116 cells assessed as reduction in cell viability by SRB assay. The class given is functional, cell-based. Put shortly:
as §1
A general note: The SRB assay estimates cell density from bound dye.

Active and inactive are the calls of the source. No cut-off for these calls is given here. Some results are limits rather than exact numbers.

Histone-lysine N-methyltransferase, H3 lysine-79 specific (Homo sapiens), sequence (Q8TEK3 whole entry, looked up): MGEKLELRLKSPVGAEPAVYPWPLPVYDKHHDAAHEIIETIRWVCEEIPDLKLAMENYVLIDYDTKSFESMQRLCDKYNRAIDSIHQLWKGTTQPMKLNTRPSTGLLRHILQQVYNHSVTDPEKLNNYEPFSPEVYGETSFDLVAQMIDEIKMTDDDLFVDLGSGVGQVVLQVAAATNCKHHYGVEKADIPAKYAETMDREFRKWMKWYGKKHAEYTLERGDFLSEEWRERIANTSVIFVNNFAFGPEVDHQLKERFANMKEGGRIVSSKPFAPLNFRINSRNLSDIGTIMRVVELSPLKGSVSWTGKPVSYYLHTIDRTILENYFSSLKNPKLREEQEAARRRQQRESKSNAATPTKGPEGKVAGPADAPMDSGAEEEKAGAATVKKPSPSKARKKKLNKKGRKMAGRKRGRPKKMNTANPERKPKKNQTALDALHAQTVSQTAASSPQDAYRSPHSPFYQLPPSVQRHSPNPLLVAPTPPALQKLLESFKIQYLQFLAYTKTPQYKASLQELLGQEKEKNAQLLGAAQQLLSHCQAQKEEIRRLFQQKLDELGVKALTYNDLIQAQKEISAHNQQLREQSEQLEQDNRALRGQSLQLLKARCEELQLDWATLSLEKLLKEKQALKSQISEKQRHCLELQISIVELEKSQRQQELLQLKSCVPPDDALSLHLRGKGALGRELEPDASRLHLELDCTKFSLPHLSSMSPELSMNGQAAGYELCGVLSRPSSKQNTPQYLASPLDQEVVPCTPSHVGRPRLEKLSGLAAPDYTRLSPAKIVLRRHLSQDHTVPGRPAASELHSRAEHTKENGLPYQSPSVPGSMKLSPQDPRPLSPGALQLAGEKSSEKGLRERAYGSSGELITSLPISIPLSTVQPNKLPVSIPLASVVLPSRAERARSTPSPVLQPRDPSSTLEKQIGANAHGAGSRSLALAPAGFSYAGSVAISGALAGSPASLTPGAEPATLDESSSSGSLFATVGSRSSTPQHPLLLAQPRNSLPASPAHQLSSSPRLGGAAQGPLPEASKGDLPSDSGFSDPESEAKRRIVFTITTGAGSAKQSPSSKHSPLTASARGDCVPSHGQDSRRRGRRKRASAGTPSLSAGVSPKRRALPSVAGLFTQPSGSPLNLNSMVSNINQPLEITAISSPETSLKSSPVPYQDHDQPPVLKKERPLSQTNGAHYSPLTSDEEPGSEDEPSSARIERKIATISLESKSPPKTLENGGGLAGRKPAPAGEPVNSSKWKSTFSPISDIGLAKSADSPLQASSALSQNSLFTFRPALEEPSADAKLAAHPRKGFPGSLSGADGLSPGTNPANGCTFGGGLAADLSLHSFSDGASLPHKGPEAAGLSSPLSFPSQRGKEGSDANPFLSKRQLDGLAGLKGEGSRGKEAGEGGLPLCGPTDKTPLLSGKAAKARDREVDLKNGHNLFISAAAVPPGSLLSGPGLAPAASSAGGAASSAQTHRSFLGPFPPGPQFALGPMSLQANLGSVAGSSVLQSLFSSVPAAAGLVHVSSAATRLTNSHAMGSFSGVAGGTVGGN

For orientation: IC50 means the concentration needed to halve the response being measured. Regarding `O=C(NCC[Se][Se]CCNC(=O)/C(Cc1ccccc1)=N/O)/C(Cc1ccccc1)=N/O`, the selectivity ratio in data set [1] was > 100. In data set [2], the “Ratio IC50” value is recorded as >100. For the same compound, the IC50 in data set [3] was 60 nM; in data set [10] it was 50 nM; in [18] it was 90 nM. The Activity result is “Non-Toxic” in [4], “Dose-dependent effect” in data set [5] and “Dose-dependent effect” in data set [15]. In addition, the inhibition entry in data set [6] was “Active”. Besides, the outcome in [7], in data set [8], in data set [9], in [11], in [12] and in data set [13] was Active. Moreover, the result in [14] and in [17] was Active. The “H3K79me2 downregulation (active/not active)” value in [16] is “Active”.

For the origin of these results see ChEMBL document CHEMBL4706701, “Synthesis and biological activity of selenopsammaplin A and its analogues as antitumor agents with DOT1L inhibitory activity” (Bioorg Med Chem, 2021).
